Test results: PMC5433042 (Chemical Science, 2014)

Assays:
HeLa cells = assay: Resazurin cell viability assay, HeLa; format: cell-based, human
In short: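 HeLa cells are kept in DMEM with 5% FCS, penicillin/streptomycin, at 37 °C and 5% CO2. Cells are seeded in triplicate at 4 × 10^3 per well one day ahead, then exposed 48 h to increasing concentrations diluted in medium from 10 mg mL−1 DMSO stocks. Medium is then replaced with resazurin (0.2 mg mL−1 final) for 4 h at 37 °C, and resorufin fluorescence is read at ex 540/em 590 nm.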

[1] = tested on: B. subtilis 1981 GFP-MinD; assay: GFP-MinD delocalization assay; format: cell-based, Bacillus subtilis; settings: 8 μg mL^–1 (2× MIC), nisin 0.75 μg mL^–1; 15 minutes
B. subtilis 168 [2] = assay: BacLight membrane disruption assay; format: cell-based, Bacillus subtilis; settings: 8 μg mL^–1 (2× MIC), nisin 0.75 μg mL^–1; 15 minutes
In short: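 B. subtilis 168 is grown in Belitzky minimal medium to early log phase and exposed for 15 min; untreated aliquot serves as control. Cells are stained 15 min with a 1:1 SYTO 9/propidium iodide mix (1 μL per mL cells), washed twice in 100 mM Tris/1 mM EDTA pH 7.5, then examined by fluorescence microscopy. Red or orange cells in the overlay indicate permeabilized membranes.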

B. subtilis 168 [3] = assay: Cell wall integrity assay; format: cell-based, Bacillus subtilis; settings: 8 μg mL^–1 (2× MIC), nisin 0.75 μg mL^–1; 15 minutes

Row | Compound | IC50 HeLa (HeLa cells; 48 h) [μg mL^–1] | IC50 (HeLa cells; read-out: IC50 HeLa, 48 h) [µM] | GFP-MinD localization (membrane depolarization) [1] | membrane permeabilization, BacLight staining (B. subtilis 168 [2]) | cell wall integrity after acetic acid/methanol fixation (B. subtilis 168 [3])
1 | N.N.[Cl][Pt][Cl] [Cisplatin] | 3.5 ± 0.9 | 11.5 ± 2.9 |  |  | 
2 | nisin (ITSISLCTPGCKTGALMGCNMKTATCHCSIHVSK; not fully specified; Lantibiotic nisin-A; UniProt P13068 24-57, looked up) |  |  | MinD delocalization | red fluorescencing cells | membrane extrusions
